An excerpt weighted towards active compounds, which were near 1.6% of everything screened.
PKA-R2B act: activators of PKA-R2B holoenzyme, primary screen, biochemical, fluorescence polarization, Cy5-IP20, human; cAMP-dependent protein kinase catalytic subunit beta (Homo sapiens) + cAMP-dependent …; PKA-R2B holoenzyme dissociation; R2B truncated from residue 108, S112A mutant; 0% DMSO only, 100% 113 µM cGMP; AID 504700, 2011; actives 0.079% (n = 340,000); activation, % at 11.4 µM;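 active means activation above a cutoff set at the mean over all compounds plus 3 SD, cut at about 18% in these data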;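 further: higher means more holoenzyme dissociation and a rise in polarization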
Rpn11 block: Rpn11 (PSMD14) deubiquitinase inhibitors, primary screen, biochemical, fluorescence polarization, uHTS. human 26S proteasome, Ub4-pepOG fluorescence polarization; 20S core pre-blocked with epoxomicin. AID 588493, 2011. 26S proteasome non-ATPase regulatory subunit 14 (Homo sapiens), O00487. actives 0.59% (n = 360,000). calls only at 20 µM;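 active means inhibition at 20 µM, scaled to each plate's controls, above about 33%, limit read from the data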
CSN inh: inhibitors of CSN-mediated cullin deneddylation, primary screen, biochemical, fluorescence polarization, uHTS. COP9 signalosome complex subunit 5 (Homo sapiens), Q92905. Purified CSN, SCF-Nedd8-OG deneddylation. inhibition, % at 12.5 µM. actives 0.38% (n = 360,000). AID 651999, 2013;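 active means pattern-corrected inhibition above about 35%, with an unprinted fluorescence ratio check between 0.5 and 1.5, limit read from the data, passing the limit was not always enough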;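 further: 0% = enzyme with substrate and 100% = substrate without enzyme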
Target sequence (Q92905 whole entry, looked up, one chain of several): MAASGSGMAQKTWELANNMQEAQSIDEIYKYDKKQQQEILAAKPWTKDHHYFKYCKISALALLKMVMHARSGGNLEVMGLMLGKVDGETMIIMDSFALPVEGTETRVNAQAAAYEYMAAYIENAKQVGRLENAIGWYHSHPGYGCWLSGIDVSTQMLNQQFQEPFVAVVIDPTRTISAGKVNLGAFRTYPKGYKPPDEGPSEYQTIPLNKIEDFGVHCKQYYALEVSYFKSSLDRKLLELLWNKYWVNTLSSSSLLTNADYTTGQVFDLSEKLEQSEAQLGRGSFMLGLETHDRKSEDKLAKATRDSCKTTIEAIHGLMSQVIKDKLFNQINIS
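Test system: Human Csn5 produced in HEK293T cells | Compound: 12.5 µM single point | Times: 90 min, room temperature | Signal: Fluorescence polarization readout | Read-out basis: % inhibition of substrate cleavage by Csn5 | Controls: no-enzyme wells high, enzyme-with-substrate wells low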
HNF4A DNA FP: change in binding of human HNF4A to DNA, primary screen, biochemical, fluorescence polarization, FITC-DNA | actives 0.3% (n = 360,000) | 1 h | Hepatocyte nuclear factor 4-alpha (Homo sapiens), P41235 | activity change, % at 10 µM; in the data active means activity change above about 30%, passing the limit was not always enough
TPT1 inh: Candida albicans TPT1 enzyme inhibitors, primary screen, biochemical, fluorescence polarization. tRNA 2'-phosphotransferase TPT1 (Candida albicans SC5314). recombinant caTPT1, FP RNA substrate dephosphorylation. inhibition, % at 5 µM. actives 0.81% (n = 300,000);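 active means inhibition above the mean of all tested compounds plus 3 SD, set per screening campaign, cut at about 24% in these data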;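 further: plate controls were DMSO alone for no effect and ferristatin control at 100 nM for full effect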
PKA-R1A act: activators of PKA-R1A holoenzyme, primary screen, biochemical, fluorescence polarization, Cy5-IP20, bovine R1A, mouse PKAc; PKA-R1A dissociation; scaled: DMSO 0%, 113 µM cGMP 100%; actives 0.083% (n = 340,000); activation, % at 11.4 µM; cAMP-dependent protein kinase type I-alpha regulatory subunit (Bos taurus) + …;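 active means percent activation above the mean of all tested compounds plus 3 SD, cut at about 19% in these data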;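 further: higher means more PKAc released from R1A so a rise in polarization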
TPT1 inh confirm: Candida albicans TPT1 inhibitors, confirmation, biochemical, fluorescence polarization, triplicate; shares compounds with TPT1 inh; recombinant caTPT1, RNase T1 coupled; inhibition, % at 5 µM; actives 74% (n = 2,400); AID 2149, 2009;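 active means inhibition above the primary screen limit, the mean inhibition of all tested compounds plus 3 SD, cut at about 25% in these data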
RNase T1 counter: RNase T1 inhibitors, counter-screen for TPT1 inhibitor project, biochemical, fluorescence polarization; shares compounds with TPT1 inh; RNase T1 cleavage, 1536-well; inhibition, % at 5 µM; actives 83% (n = 2,400); AID 2153, 2009;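 active means inhibition above the solvent-only control well mean plus 3 SD, limit set per screening run, cut at about 23% in these data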;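 further: plate controls were DMSO wells with enzyme for no effect and wells without RNase T1 for full effect; inhibitors block cleavage so intact labeled substrate keeps polarization high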
Target sequence (P00651 whole entry, looked up): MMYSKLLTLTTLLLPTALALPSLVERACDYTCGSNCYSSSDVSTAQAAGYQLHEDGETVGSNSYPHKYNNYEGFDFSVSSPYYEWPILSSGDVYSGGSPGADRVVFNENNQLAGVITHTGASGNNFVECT
The depositor's hits bear a star; i = inactive; x = no result given; + = active, no number.

SMILES	PKA-R2B act	Rpn11 block	CSN inh	HNF4A DNA FP	TPT1 inh	PKA-R1A act	TPT1 inh confirm	RNase T1 counter
CCOC(=O)c1c(NC(=O)COC(=O)c2ccc(O)cc2)sc(C(=O)N(C)C)c1C	-17	i	-4	2	-1	-2	x	x
O=C(C[n+]1ccccc1)c1ccc(-c2ccccc2)cc1	-12	i	-2	4	40*	-4	4	9
CC1=Nc2ccc3ccccc3c2C1(C)C	5	x	35*	9	85*	6	44*	55*
Cc1cccc(CN2CCc3c([nH]c4ccccc34)C2)c1	-3	i	2	0	0	3	x	x
COc1ccc(NC(=O)CSc2nc3nc(C)cc(C)c3c(=O)[nH]2)cc1	1	i	0	-6	25*	5	6	8
COc1cc(/C=C(\C#N)c2[nH]nc(N)c2C#N)cc(OC)c1O	9	i	8	11	25*	0	33*	37*
COc1cccc(C2Oc3ccccc3C3CC(c4cccs4)=NN32)c1 (stereo unspecified)	x	i	7	5	61*	x	33*	46*
Cc1nnc(SCC2=C(C(=O)O)N3C(=O)C(NC(=O)COc4ccccc4)C3SC2)s1 (stereo unspecified)	3	i	5	-1	x	0	x	x
CCN1/C(=C/c2ccc3cc(C)ccc3[n+]2CC)Sc2ccc3sccc3c21	-2	+	162*	249	33*	3	63*	66*
CCOC(=O)c1c(NC(=S)Nc2ccccc2)sc2c1CCN(CCc1ccccc1)C2	x	x	x	x	120*	x	114*	113*
COc1ccc2c(n1)Sc1nc3ccccc3nc1N2	3	x	31	32	41*	-5	56*	64*
COc1ccccc1-n1c(SCC(=O)NC2CC2)nc2ccccc2c1=O	3	i	-1	-5	x	-4	x	x
CS(=O)(=O)Nc1ccc(-c2ccc(/C=C3\SC(N)=NC3=O)o2)cc1	-2	i	10	42*	44*	-3	54*	68*
CCCCNc1c(-c2ccc(-c3ccc(C(C)=O)cc3)c(OC)c2)nc2cnccn12	-12	i	1	12	26*	-2	52*	63*
Nc1cnccc1C(=O)O	2	i	-75	-88	-70	12	x	x
O=C(CN1CCN(S(=O)(=O)c2ccc(Br)cc2)CC1)N/N=C/c1ccc(Br)s1	0	i	1	4	30*	15	14	16
CN1/C(=C\C=C2/C(=O)Oc3ccccc3C2=O)C(C)(C)c2ccccc21	x	x	x	x	98*	x	5	13
Cc1nnc(SCC(=O)N2CC(=O)Nc3ccccc32)n1C	-11	i	-2	1	1	3	x	x
O=[N+]([O-])c1cc(C(F)(F)F)ccc1NCCOc1ccccc1	5	i	-7	2	-1	-7	x	x
CCN(CC)CCNc1nc(-c2ccccc2)c2c(c1C#N)CC(C)(C)OC2	9	i	2	0	-3	-15	x	x
COc1ccc(C2=NN(C(=O)c3cccc([N+](=O)[O-])c3)C(c3cccc([N+](=O)[O-])c3)C2)cc1 (stereo unspecified)	3	i	2	1	1	9	x	x
CC(C)c1nc(SCC(=O)Nc2c[nH]c(=O)[nH]c2=O)c2cnn(-c3ccccc3)c2n1	3	i	-14	12	1	-3	x	x
COc1cccc(/C=N/NC(=O)c2oc3nc(-c4ccccc4)cc(-c4ccco4)c3c2N)c1	0	x	5	39*	82*	-11	86*	97*
CC1(C)CC(=O)C2=C(C1)OC(N)=C(C#N)C21CCN(Cc2ccccc2)CC1	3	i	-1	1	27*	3	22	32*
CNC(=O)c1c(NC(=O)c2ccc(S(=O)(=O)N(C)c3ccccc3)cc2)sc2c1CCN(C(C)C)C2	x	x	x	x	125*	x	161*	149*
SMILES	PKA-R2B act	Rpn11 block	CSN inh	HNF4A DNA FP	TPT1 inh	PKA-R1A act	TPT1 inh confirm	RNase T1 counter
Cc1cc(C(=O)CSc2nnc(CCC(N)=O)n2C)c(C)n1C1CC1	-6	i	-5	-1	x	7	x	x
Cc1ccc(-c2nc(CN3CCCCC3c3cccc(F)c3)c(C)o2)o1 (stereo unspecified)	-8	i	9	19	33*	-2	23	30*
CC(=O)c1nn(-c2ccc(C(F)(F)F)cc2)c(=O)[nH]c1=O	-5	i	-6	1	3	2	x	x
CCOC(=O)N1CCN(C(=O)c2cc(OCC)c(OCC)c(OCC)c2)CC1	0	i	-5	1	2	1	x	x
CCCN1CCc2c(sc(NC(=S)NC(=O)c3ccccc3)c2C#N)C1	0	x	-98	93	88*	-13	62*	71*
COCCNC(=O)/C(C#N)=C/c1ccc(N2CCOCC2)o1	4	x	109	155	157*	-7	169*	164*
CCSC1=NSC2=NC(=O)/C(=C\c3coc4ccccc4c3=O)C(=N)N12	6	i	-66	51	55*	12	2	14
Cc1ccc2c(c1)C(=O)CC1(CCCC1)O2	1	i	-2	1	-2	0	x	x
O=C(CC(NC(=O)c1ccccc1)c1ccccc1)Nc1cccc2ccccc12 (stereo unspecified)	-6	i	-1	-1	2	2	x	x
N#Cc1cccc(NC(=O)COC(=O)c2ccc[n+]([O-])c2)c1	0	i	0	4	x	-1	x	x
